Reference: ChEMBL document CHEMBL1926642, “Relevance of the C-5 position to schweinfurthin induced cytotoxicity” (2011)

Legend:
Format in all cases: functional
SN12C = assay: Growth inhibition of human SN12C cells after 48 hrs by sulforhodamine B assay
IGROV-1 = assay: Growth inhibition of human IGROV1 cells after 48 hrs by sulforhodamine B assay; conditions: IGROV-1, 48 h
MCF7 = assay: Growth inhibition of human MCF7 cells after 48 hrs by sulforhodamine B assay; conditions: MCF7, 48 h
SK-MEL-5 = assay: Growth inhibition of human SK-MEL-5 cells after 48 hrs by sulforhodamine B assay; conditions: SK-MEL-5, 48 h
HOP-62 = assay: Growth inhibition of human HOP62 cells after 48 hrs by sulforhodamine B assay; conditions: HOP-62, 48 h
CCRF-CEM = assay: Growth inhibition of human CCRF-CEM cells after 48 hrs by sulforhodamine B assay
786-0 = assay: Growth inhibition of human 786-0 cells after 48 hrs by sulforhodamine B assay; conditions: 786-0, 48 h
T47D = assay: Growth inhibition of human T47D cells after 48 hrs by sulforhodamine B assay
NCI-H23 = assay: Growth inhibition of human NCI-H23 cells after 48 hrs by sulforhodamine B assay; conditions: NCI-H23, 48 h
NCI-H460 [1] = assay: Growth inhibition of human NCI-H460 cells after 48 hrs by sulforhodamine B assay; conditions: NCI-H460, 48 h
SR = assay: Growth inhibition of human SR cells after 48 hrs by sulforhodamine B assay
SF-295 = assay: Growth inhibition of human SF295 cells after 48 hrs by sulforhodamine B assay; conditions: SF-295, 48 h
SNB-75 = assay: Growth inhibition of human SNB75 cells after 48 hrs by sulforhodamine B assay; conditions: SNB-75, 48 h
OVCAR-5 [2] = assay: Growth inhibition of human OVCAR5 cells after 48 hrs by sulforhodamine B assay; conditions: OVCAR-5, 48 h
DU-145 = assay: Growth inhibition of human DU145 cells after 48 hrs by sulforhodamine B assay; conditions: DU-145, 48 h
NCI-H322M = assay: Growth inhibition of human NCI-H322M cells after 48 hrs by sulforhodamine B assay
OVCAR-8 = assay: Growth inhibition of human OVCAR8 cells after 48 hrs by sulforhodamine B assay; conditions: OVCAR-8, 48 h
HOP-92 = assay: Growth inhibition of human HOP92 cells after 48 hrs by sulforhodamine B assay; conditions: HOP-92, 48 h
PC-3 = assay: Growth inhibition of human PC3 cells after 48 hrs by sulforhodamine B assay; conditions: PC-3, 48 h
Malme-3M = assay: Growth inhibition of human MALME-3M cells after 48 hrs by sulforhodamine B assay
UACC-62 = assay: Growth inhibition of human UACC62 cells after 48 hrs by sulforhodamine B assay; conditions: UACC-62, 48 h
MDA-MB-231 [3] = assay: Growth inhibition of human MDA-MB-231/ATCC cells after 48 hrs by sulforhodamine B assay; conditions: MDA-MB-231, 48 h
A549 = assay: Growth inhibition of human A549 cells after 48 hrs by sulforhodamine B assay; conditions: A549, 48 h
HCT-15 = assay: Growth inhibition of human HCT15 cells after 48 hrs by sulforhodamine B assay; conditions: HCT-15, 48 h
RXF 393 = assay: Growth inhibition of human RXF393 cells after 48 hrs by sulforhodamine B assay; conditions: RXF 393, 48 h
SK-OV-3 = assay: Growth inhibition of human SKOV3 cells after 48 hrs by sulforhodamine B assay; conditions: SK-OV-3, 48 h
SNB-19 = assay: Growth inhibition of human SNB19 cells after 48 hrs by sulforhodamine B assay; conditions: SNB-19, 48 h
KM12 = assay: Growth inhibition of human KM12 cells after 48 hrs by sulforhodamine B assay; conditions: KM12, 48 h
OVCAR-5 [4] = assay: Cytotoxicity against human OVCAR5 cells assessed as cell growth at 10 uM after 48 hrs by sulforhodamine B assay relative to control; conditions: OVCAR-5, 48 h, read-out: Activity
Procedure, shortened: (§1)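 Compounds went through the NCI 60 cell-line screen, whose current protocol tests first at a single dose.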

NCI/ADR-RES = assay: Cytotoxicity against human NCI/ADR-RES cells assessed as cell growth at 10 uM after 48 hrs by sulforhodamine B assay relative to control; conditions: read-out: Activity; procedure, shortened: as §1
MDA-MB-231 [5] = assay: Cytotoxicity against human MDA-MB-231/ATCC cells assessed as cell growth at 10 uM after 48 hrs by sulforhodamine B assay relative to control; conditions: MDA-MB-231, 48 h, read-out: Activity; procedure, shortened: as §1
NCI-H460 [6] = assay: Cytotoxicity against human NCI-H460 cells assessed as cell growth at 10 uM after 48 hrs by sulforhodamine B assay relative to control; conditions: NCI-H460, 48 h, read-out: Activity; procedure, shortened: as §1
[7] = read-out: pLC50 (the source's name) (converted)

COc1cc(/C=C/c2cc(O)c3c(c2)C[C@@H]2C(C)(C)[C@H](O)CC[C@@]2(C)O3)cc(O)c1C/C=C(\C)CCC=C(C)C
GI50 (SN12C): 1.51 µM | LC50 (SN12C): 8.51 µM | TGI (SN12C; read-out: pTGI (converted)): 3.63 µM | GI50 (IGROV-1): 2.09 µM | LC50 (IGROV-1): 40.7 µM | TGI (IGROV-1; read-out: pTGI (converted)): 11 µM | GI50 (MCF7): 0.309 µM | LC50 (MCF7): 29.5 µM | TGI (MCF7; read-out: pTGI (converted)): 3.47 µM | GI50 (SK-MEL-5): 0.955 µM | LC50 (SK-MEL-5): 5.37 µM | TGI (SK-MEL-5; read-out: pTGI (converted)): 2.29 µM | GI50 (HOP-62): 0.479 µM | LC50 (HOP-62): 30.2 µM | TGI (HOP-62; read-out: pTGI (converted)): 8.13 µM | GI50 (CCRF-CEM): 0.12 µM | LC50 (CCRF-CEM): 100 µM | TGI (CCRF-CEM; read-out: pTGI (converted)): 4.37 µM | GI50 (786-0): 0.0339 µM | CC50 (786-0; [7]): 15.5 µM | TGI (786-0; read-out: pTGI (converted)): 1.45 µM | GI50 (T47D): 1.41 µM | LC50 (T47D): 39.8 µM | TGI (T47D; read-out: pTGI (converted)): 7.08 µM | GI50 (NCI-H23): 1.51 µM | LC50 (NCI-H23): 26.3 µM | TGI (NCI-H23; read-out: pTGI (converted)): 4.47 µM | GI50 (NCI-H460 [1]): 0.339 µM | LC50 (concentration killing 50% of cells) (NCI-H460 [1]): 64.6 µM | TGI (NCI-H460 [1]; read-out: pTGI (converted)): 9.12 µM | GI50 (SR): 0.288 µM | LC50 (SR): 100 µM | TGI (SR; read-out: pTGI (converted)): 4.07 µM | LC50 (SF-295): 26.9 µM | GI50 (SF-295; read-out: GI50): 0.022 µM | GI50 (SF-295; read-out: pGI50 (converted)): 0.024 µM | TGI (SF-295; read-out: pTGI (converted)): 0.195 µM | GI50 (SNB-75): 0.123 µM | LC50 (SNB-75): 33.9 µM | TGI (SNB-75; read-out: pTGI (converted)): 6.31 µM | GI50 (OVCAR-5 [2]): 2.51 µM | LC50 (OVCAR-5 [2]): 45.7 µM | TGI (OVCAR-5 [2]; read-out: pTGI (converted)): 13.2 µM | GI50 (DU-145): 2 µM | LC50 (DU-145): 77.6 µM | TGI (DU-145; read-out: pTGI (converted)): 11.7 µM | GI50 (NCI-H322M): 3.39 µM | LC50 (NCI-H322M): 43.7 µM | TGI (NCI-H322M; read-out: pTGI (converted)): 14.1 µM | GI50 (OVCAR-8): 2.82 µM | LC50 (OVCAR-8): 51.3 µM | TGI (OVCAR-8; read-out: pTGI (converted)): 12.6 µM | GI50 (HOP-92): 2.29 µM | LC50 (HOP-92): 50.1 µM | TGI (HOP-92; read-out: pTGI (converted)): 6.61 µM | GI50 (PC-3): 0.372 µM | CC50 (PC-3; [7]): 41.7 µM | TGI (PC-3; read-out: pTGI (converted)): 5.25 µM | GI50 (Malme-3M): 1.95 µM | LC50 (Malme-3M): 30.9 µM | TGI (Malme-3M; read-out: pTGI (converted)): 5.13 µM | GI50 (UACC-62): 0.204 µM | LC50 (50% lethal concentration) (UACC-62): 7.41 µM | TGI (UACC-62; read-out: pTGI (converted)): 0.794 µM | GI50 (MDA-MB-231 [3]): 1.2 µM | CC50 (MDA-MB-231 [3]; [7]): 8.13 µM | TGI (MDA-MB-231 [3]; read-out: pTGI (converted)): 2.88 µM | LC50 (A549): 40.7 µM | GI50 (A549; read-out: GI50): 0.72 µM | GI50 (A549; read-out: pGI50 (converted)): 0.955 µM | TGI (A549; read-out: pTGI (converted)): 10.7 µM | GI50 (HCT-15): 1.12 µM | LC50 (HCT-15): 7.94 µM | TGI (HCT-15; read-out: pTGI (converted)): 2.95 µM | GI50 (RXF 393): < 0.01 µM | LC50 (50% lethal concentration) (RXF 393): 4.37 µM | TGI (RXF 393; read-out: pTGI (converted)): 0.055 µM | GI50 (SK-OV-3): 1.38 µM | LC50 (SK-OV-3): 38 µM | TGI (SK-OV-3; read-out: pTGI (converted)): 14.8 µM | GI50 (SNB-19): 2.88 µM | LC50 (SNB-19): 42.7 µM | TGI (SNB-19; read-out: pTGI (converted)): 17.8 µM | GI50 (KM12): 1.17 µM | LC50 (KM12): 7.08 µM | TGI (KM12; read-out: pTGI (converted)): 2.88 µM

COc1cc(/C=C/c2cc(Br)c3c(c2)C[C@@H]2C(C)(C)[C@H](O)CC[C@@]2(C)O3)cc(O)c1C/C=C(\C)CCC=C(C)C
growth at 10 µM (OVCAR-5 [4]): 105% | growth at 10 µM (NCI/ADR-RES): 105% | growth at 10 µM (MDA-MB-231 [5]): 96.6% | growth at 10 µM (NCI-H460 [6]): 108%

COCc1cc(/C=C/c2cc(O)c(C/C=C(\C)CCC=C(C)C)c(OC)c2)cc2c1O[C@]1(C)CC[C@@H](O)C(C)(C)[C@H]1C2
growth at 10 µM (OVCAR-5 [4]): 114% | growth at 10 µM (NCI/ADR-RES): 100% | growth at 10 µM (MDA-MB-231 [5]): 81.3% | growth at 10 µM (NCI-H460 [6]): 105%
